Compound activity deposited in PubChem by Columbia University Molecular Screening Center.
Insulin prom act – TRM-6 insulin promoter activation. activation, % at 2 µM. TRM-6 cells, insulin promoter eGFP reporter, imaging; plate-scaled: unstimulated 0, stimulated control 100. hit rate 0.81% among 130,000;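 active means activation at 2 µM above a set limit, confirmed on inspection of the cell images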;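 further: share of cells whose green reporter signal exceeds an intensity cutoff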
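Material: Human fetal islet-derived TRM-6 cells with tamoxifen-inducible insulin promoter–eGFP reporter | Medium: Low-glucose (5.5 mM) medium with tamoxifen | Probe or stimulus: Tamoxifen inducer, 0.75 µM, in seeding medium | Schedule: Tamoxifen pre-incubation 15 h overnight, then compound exposure 48 h at 37 °C | Detection: High-content imaging of fixed cells with Hoechst nuclear stain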
* = called active by the depositor. Only a selection was taken, and hits are over-represented in it overall.

SMILES	Insulin prom act
COCC(C)n1c(SCc2cc(=O)n3cc(C)ccc3n2)nc2ccccc2c1=O (stereo not given)	8
O=C(CN1C(=O)/C(=C/c2ccccc2F)Sc2ccccc21)N1CCN(c2ccccn2)CC1	109
CCNC(=O)c1ccccc1CCc1ccccc1	5
Brc1cc2c(cc1/C=N/Nc1nc(N3CCCCC3)nc(N3CCCCC3)n1)OCO2	0
Cc1ccc(S(=O)(=O)N(C)C)cc1NC(=O)COC(=O)/C(=C/c1ccc(F)cc1)c1cccs1	-64
CN(CC(=O)N1CCN(c2ccc(F)cc2)CC1)S(=O)(=O)c1ccc(F)cc1	79*
S=C(c1ccc(-c2ccc(Cl)cc2)o1)N1CCCCC1	7
O=C(/C=C/c1ccc(N2CCC(c3ccccc3)=N2)cc1)c1ccccc1	456*
CCOC(=O)C1(Cc2ccccc2)CCN(Cc2ccon2)CC1	7
CC(C)(C)NC(=O)CN(C(=O)CS(=O)CC(=O)Nc1ccc(F)cc1)c1ccc(Cl)cc1 (stereo not given)	3
COC(=O)c1c(C(=O)OC)c2cc(C(=O)c3ccccc3)ccn2c1Cl	261
COc1ccc(C(=O)CCNc2ccc3c(c2)OCCO3)cc1	356*
Cc1cc(Cl)cc(Cl)c1OCCOCCN(C)C	129
COc1ccccc1-n1c(COc2ccccc2-c2ccccc2)nnc1SCC(=O)c1c(N)n(C)c(=O)n(C)c1=O	-2
CN(CC(=O)Nc1nccs1)S(=O)(=O)c1ccc(F)cc1	8
COc1ccc(CCNC(=O)CC2SC(=NCCc3ccccc3)NC2=O)cc1OC (stereo not given)	7
N#Cc1cccc(NC(=O)CSc2ccccc2)c1	-9
O=C(/C=C/c1ccc(OCCCF)cc1)NCc1ccc(Cl)cc1	223*
COc1ccc(C2C(C(=O)N3CCN(C)CC3)c3cc(OC)c(OC)cc3C(=O)N2C)cc1 (stereo not given)	0
CCOC(=O)Cn1c(C)nc2c(C(=O)OCC)sc(C)c2c1=O	76*
CC(C)OP(=O)(c1ccc(N(C)C)cc1)C(O)c1ccncc1 (stereo not given)	-8
Cc1ccc(NC(=O)c2ccc(-n3cccn3)c([N+](=O)[O-])c2)cc1C	218*
C[C@@H](C(=O)NCC1CC1)[C@@H]1C[C@@]1(C)[C@@H](NC(=O)OCc1ccccc1)c1ccccc1	0
CCN(CC)C(=O)CSc1nnc(-c2ccco2)o1	500*
CC1(C)CC(=O)C(C=N)=C(O)C1	4
SMILES	Insulin prom act
COc1ccc(NC(=O)C(CCS(C)(=O)=O)N2C(=O)c3ccccc3C2=O)cc1 (stereo not given)	-4
Nc1nc(N)nc(COc2ccccc2)n1	-8
CCOC(=O)c1c(NC(=S)Nc2ccc(Cl)cc2)sc2c1CCN(C)C2	163
O=C(NCCCn1ccnc1)c1cccc(S(=O)(=O)NCc2ccccc2)c1	400*
COCCn1c(C)cc(C(=O)CSc2nc(C)nc3sc4c(c23)CCC4)c1C	341
Cn1cnnc1SCC(=O)Nc1cc(S(=O)(=O)N2CCCCCC2)ccc1Cl	-5
CN1C=CC2=C(C#N)C(N)C(C#N)(C#N)[C@H](c3ccccc3)[C@H]2C1 (stereo not given in full)	300*
CCN1CCN(S(=O)(=O)c2cc(C)c(OC)cc2C)CC1	-57
COc1ccc(N2C(=O)CC(Sc3nc(C)c4c(n3)CCCC4)C2=O)cc1 (stereo not given)	-6
COCCNC(=O)C(=O)NCCN1CCOCC1	494*
O=C(Nc1ccc(Cl)cn1)c1ccc(COCC(F)(F)C(F)F)o1	0
Cc1onc(-c2ccccc2Cl)c1C(=O)Nc1cccc2nsnc12	-77
O=CNc1ccc(S(=O)(=O)NCc2ccccc2)cc1	-9
CCOC(=O)c1cccc(NC(=O)CSc2nnc(-c3cccnc3)n2CC)c1	81*
COc1ccc(CNC(=O)CSc2ncnc3ccccc23)cc1OC	-9
CC(C)COC(=O)Nc1nnc(SCCOc2ccccc2)s1	-7
O=C(CSc1nnc2n(C3CCCC3)c(=O)c3ccccc3n12)N1CCCCCC1	121*
O=C(CCC(=O)OCC(=O)c1ccc(Br)cc1)Nc1ccc(Br)c2cccnc12	3
CCc1c(C)c(C#N)c2nc3ccccc3n2c1Cl	153
COc1ccc(-c2[nH]ncc2CNCCc2ncccc2C)cc1F	-71
Cc1ccccc1NC(=O)OCc1cccnc1Sc1ccc(Cl)cc1	0
Cc1cc(C)c(NC(=O)C2CCN(c3cnccn3)CC2)c(C)c1	481*
CCC(CC)=C(C#N)C(=O)NC1CCCCC1	-7
N#CC1=C(S)N(c2ccccc2)C2(CCCCC2)NC1=O	8
COc1ccc(/C=C2\C(=O)NCC(=O)N2Cc2ccccc2)cc1	-9
SMILES	Insulin prom act
C=CCSc1nc(N)c(C(=O)Nc2ccccc2C)cc1C(N)=O	-8
CC(C)(C)NC(=O)C(OC(=O)c1cccs1)c1ccc(C#N)cc1 (stereo not given)	-3
OCCNc1c2ccccc2nc2c(F)c(F)c(F)c(F)c12	181
CN1CCC(Oc2ccccc2Sc2ccccc2)CC1	0
C=CCn1c(COc2cccc3cccnc23)nnc1SCC(=O)O	0
COc1ccc(/C(N)=N/OC(=O)Oc2ccccc2)cc1OC	-2
COc1cc2c(cc1OC)CN(c1nc(-c3cccnc3)nc3ccccc13)CC2	0
O=C(CSc1nnc(-c2ccncc2)n1CC1CCCO1)NCc1ccccc1 (stereo not given)	-8
O=C(CSc1n[nH]c(-c2ccc(S(=O)(=O)N3CCCCC3)cc2)n1)Nc1nccs1	-71
CC(=O)Nc1ccc(NC(=O)Cn2cnc3c(nnn3Cc3ccc(F)cc3)c2=O)cc1	0
CCOC(=O)C1=C(C)OC(N)=C(C#N)C1c1cc(Cl)c(OCC(N)=O)c(OC)c1 (stereo not given)	-4
CNS(=O)(=O)c1cc(OC)c(OC)cc1CC(=O)OC	-8
CCOC(=O)c1ccc(NC(=O)c2ccccc2C)cc1	8
O=C(Nc1cccc2cccnc12)c1ccc2c(c1)OCCO2	7
O=C(CN1CCN(S(=O)(=O)c2ccc(Br)cc2)CC1)Nc1ccc(F)cc1F	136*
COc1cc(N2CN=c3s/c(=C\c4ccccn4)c(=O)n3C2)cc(OC)c1OC	4
O=C(NCc1cccnc1)C1c2ccccc2C(=O)N1C1CCCCCCC1 (stereo not given)	156*
Cc1ccccc1C(=O)NNC(=O)/C=C/c1ccccc1	-6
COC(=O)c1ccc(Cl)cc1NC(=O)/C=C/c1ccc(C)o1	-4
COC(=O)c1ccc(-c2nc3ccccc3[nH]2)cc1	-64
CSc1ccc(/C=N/NC(=O)c2ccc(C)c(C)c2)cc1	8
CC(C)CC1NC(=O)N(CC(=O)Nc2ccccc2-c2ccccc2)C1=O (stereo not given)	156
COn1c(=O)c(-c2cccs2)[n+]([O-])c2ccccc21	87*
CCOC(=O)C1(CC2CCCCO2)CCN(Cc2nc(C(C)C)cs2)CC1 (stereo not given)	375*
O=C(c1ccc(S(=O)(=O)c2ccccc2)cc1)N1CCc2ccccc2C1	6
SMILES	Insulin prom act
O=S(=O)(Nc1ccc2c(c1)OCCO2)c1ccc2oc3ccccc3c2c1	347
Nc1ccccc1C(=O)N/N=C1\C2CN3CCN(C2)CC1(c1ccccc1)C3	-7
COc1ccc(OCC(=O)Nc2ccccc2O)cc1	7
Cc1onc(-c2c(F)cccc2Cl)c1C(=O)NC(=S)NCc1cccnc1	0
O=C(Nc1ccccc1N1CCOCC1)c1cccnc1	8
O=C(CN1CCCc2ccccc21)NCc1ccc2c(c1)OCO2	-9
CCN(CC)S(=O)(=O)c1ccc(C(=O)Nc2ccc(Cc3ccncc3)cc2)cc1	-7
CCn1c(SCC(=O)O)nc2ccccc21	0
